Source: ChEMBL document CHEMBL4017487, “Design and Synthesis of γ- and δ-Lactam M1 Positive Allosteric Modulators (PAMs): Convulsion and Cholinergic Toxicity of an M1-Selective PAM with Weak Agonist Activity” (J Med Chem, 2017)
Substitutions are numbered along the chain they refer to.

Experiments:
[1] = molecular target: T1, Muscarinic acetylcholine receptor M1 (Homo sapiens, UniProt P11229); assay: Agonist activity at human muscarinic acetylcholine receptor M1 expressed in CHO cells assessed as increase in calcium mobilization at 30 uM incubated for 10 mins by Fluo-8-AM dye based FLIPR assay relative to acetylcholine; assay type: cell-based
T1 sequence (P11229 whole entry): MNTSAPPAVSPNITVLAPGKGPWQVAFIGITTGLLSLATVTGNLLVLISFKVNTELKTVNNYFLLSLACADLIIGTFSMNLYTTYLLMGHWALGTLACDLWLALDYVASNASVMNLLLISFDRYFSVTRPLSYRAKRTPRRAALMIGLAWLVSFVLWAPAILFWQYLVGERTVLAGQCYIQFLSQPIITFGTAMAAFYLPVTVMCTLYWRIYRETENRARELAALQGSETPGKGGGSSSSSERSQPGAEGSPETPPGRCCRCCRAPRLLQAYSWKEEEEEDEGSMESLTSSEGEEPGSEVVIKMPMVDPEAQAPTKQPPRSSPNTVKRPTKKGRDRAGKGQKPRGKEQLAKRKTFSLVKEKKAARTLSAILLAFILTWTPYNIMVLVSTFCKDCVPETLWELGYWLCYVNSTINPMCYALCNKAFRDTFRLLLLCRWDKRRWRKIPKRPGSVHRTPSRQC

Rattus norvegicus [2] = assay: Cholinergic toxicity in rat at 1 to 5 mg/kg, po administered as single dose; assay type: organism-based; settings: in vivo
Outline: (§1)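 Rat single oral dose escalation, 3/sex/dose. 1 and 5 mg/kg as a 0.5% methylcellulose suspension; 15 and 45 mg/kg as a nanosuspension (1.25% w/v hydroxypropyl cellulose SL, 0.05% docusate sodium in water).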

MDR1 = assay: Efflux ratio of permeability from basolateral to apical side over apical to basolateral side in MDCK1 cells expressing MDR1; assay type: ADME, cell-based, Canis lupus familiaris; settings: dog, MDCK-MDR1
Outline: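 MDCKI-MDR1 cells (MDCK epithelial line transfected with MDR1/P-gp; from the NIH). Permeability measured as a rate in 10−6 cm/s in both directions; value is the BA/AB ratio.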

Mus musculus = assay: In vivo agonist activity at muscarinic acetylcholine receptor M1 in C57BL/6 mouse assessed as increase in IP1 accumulation in striatum at 1 to 10 mg/kg, sc measured after 2 hrs; assay type: organism-based
Outline: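 C57BL/6 mice dosed with compound or vehicle, then ex vivo striatal IP1 and free brain concentration (Cb,u) measured. Data points are individual mice.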

[3] = Cholinergic toxicity in po dosed rat administered as single dose after 1 to 1.5 hrs post dose; assay type: organism-based; settings: in vivo; outline: as §1
Canis familiaris = assay: Unbound AUC (0 to 24 hrs) in dog plasma at 5 mg/kg, po administered as single dose using spray dried dispersion formulation; assay type: ADME, organism-based, Canis lupus familiaris; settings: in vivo
Rattus norvegicus [4] = assay: Unbound Cmax in rat plasma at 5 mg/kg, po administered as single dose; assay type: ADME, organism-based; settings: in vivo
Outline: (§2)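 Rats (3/sex/dose) dosed orally once, 1 or 5 mg/kg as a 0.5% methylcellulose suspension.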

[5] = molecular target: T2, Muscarinic acetylcholine receptor M1 (Rattus norvegicus, UniProt P08482); assay: Agonist activity at muscarinic acetylcholine receptor M1 in Sprague-Dawley rat brain hippocampal slices assessed as increase in firing rate at CA1 pyramidal neurons after 10 mins by electrophysiology method
T2 sequence (P08482 whole entry): T1 sequence (P11229 whole entry) with A5V, T254S, P309S, R320K, A337G, I413V
Outline: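 Rat hippocampal slices; spontaneous action potentials recorded from CA1 pyramidal neurons, read as spike rate. Agonist mode has no carbachol; PAM mode uses an EC20 level of carbachol. Top concentration tested was 3 μM.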

[6] = Unbound plasma concentration in dog at 0.5 mg/kg, po or 0.1 mg/kg, iv administered as single bolus dose; assay type: ADME, organism-based, Canis lupus familiaris
Outline: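 Dog PK: IV bolus given as a solution, 0.1 mg/kg in 20% HPBCD; oral dose given as a suspension, 0.5 mg/kg in 0.5% methylcellulose. Fraction unbound in plasma determined.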

[7] = Selectivity ratio of EC50 for human muscarinic acetylcholine receptor M5 expressed in CHO cells to EC50 for human muscarinic acetylcholine receptor M1 expressed in CHO cells; assay type: ADME, cell-based
[8] = molecular target: T3, Muscarinic acetylcholine receptor M2 (Homo sapiens, UniProt P08172); assay: Positive allosteric modulation of human muscarinic acetylcholine receptor M2 expressed in CHO cells assessed as increase in acetylcholine-induced cAMP accumulation up to 10 uM after 2 hrs by cAMP-Glo assay; assay type: cell-based
T3 sequence (P08172 whole entry): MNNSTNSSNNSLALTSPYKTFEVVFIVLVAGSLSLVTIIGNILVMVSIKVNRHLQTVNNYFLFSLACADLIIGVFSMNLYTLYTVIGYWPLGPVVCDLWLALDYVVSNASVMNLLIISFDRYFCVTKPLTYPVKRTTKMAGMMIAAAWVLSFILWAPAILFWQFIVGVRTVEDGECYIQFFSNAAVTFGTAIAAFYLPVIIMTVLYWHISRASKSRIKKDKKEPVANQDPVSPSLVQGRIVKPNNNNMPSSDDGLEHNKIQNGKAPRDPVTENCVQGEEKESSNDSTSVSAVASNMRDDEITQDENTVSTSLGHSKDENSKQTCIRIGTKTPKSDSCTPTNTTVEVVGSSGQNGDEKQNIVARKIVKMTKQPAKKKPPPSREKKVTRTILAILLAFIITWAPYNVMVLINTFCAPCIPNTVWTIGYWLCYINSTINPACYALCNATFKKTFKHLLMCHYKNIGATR
Outline: (§3)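 Recombinant functional human M2–M5 assays, each run in agonist and PAM modes at concentrations up to 10 μM.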

[9] = Unbound plasma concentration in iv or po dosed mouse; assay type: ADME, organism-based
Brain = assay: Unbound brain concentration in amphetamine-induced hyperlocomotion C57BL/6 mouse at 1 mg/kg, sc measured after 1 hr by LC-MS/MS analysis; assay type: ADME, organism-based; settings: in vivo
Outline: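 Satellite group of C57BL/6 mice from the amphetamine-stimulated locomotor study, N = 2/dose at 0.32, 1 and 3.2 mg/kg. Dosed sc as a solution in 10/90 Cremophor/water. Unbound plasma and brain concentrations measured at T = 1 h.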

Rattus norvegicus [10] = assay: Unbound AUC (0 to 24 hrs) in rat plasma at 5 mg/kg, po administered as single dose; assay type: ADME, organism-based; settings: in vivo; outline: as §2
[11] = molecular target: T3, Muscarinic acetylcholine receptor M2; assay: Agonist activity at human muscarinic acetylcholine receptor M2 expressed in CHO cells assessed as increase in cAMP accumulation after 2 hrs by cAMP-Glo assay; assay type: cell-based; outline: as §3

Q: For `Cc1cc2c(cc1Cc1ccc(-c3cocn3)cc1)C(=O)N([C@H]1CCOC[C@@H]1O)C2`, which Activity [1] is on record?
A: 23%

Q: And the Activity (Rattus norvegicus [2])?
A: Non-Toxic

Q: And the efflux ratio (MDR1)?
A: 11

Q: And the Activity (Mus musculus)?
A: Active

Q: And the NOAEL [3]?
A: 15 mg/kg

Q: And the fAUC (Canis familiaris)?
A: 3.85 µM·h

Q: What about the fCmax (Rattus norvegicus [4]) of the same compound?
A: 313 nM

Q: What about the Activity [5] of the same compound?
A: Not Active

Q: And the fraction unbound [6]?
A: 0.059

Q: What about the “Ratio EC50” value [7] of the same compound?
A: > 200

Q: And the Activity [8]?
A: Not Active

Q: And the fraction unbound [9]?
A: 0.013

Q: What about the “Drug uptake(free)” value (Brain) of the same compound?
A: 14 nM

Q: And the fAUC (Rattus norvegicus [10])?
A: 4.927 µM·h

Q: What about the EC50 [11] of the same compound?
A: > 10 µM
